Data set [1] has as its system Jurkat. The data set is described as follows: Cell cycle arrest in human Jurkat E6-1 cells assessed as accumulation at S phase at 1.2 uM after 24 hrs by FACS flow cytometry. In kind it is functional. Put shortly:
(§1)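 Jurkat E6 cells grown in RPMI 1640 with 10% FBS at 37 °C, 5% CO2. Compounds were serially diluted in medium starting 50% above the M21 IC50. 4.0 × 10^5 cells were exposed for 24 h, then washed and spiked with chicken red blood cells as internal standard. Cells were fixed in ice-cold ethanol, stained with 1 μg/mL DAPI on ice for 1 h, and phase distribution was read by flow cytometry. The control was 0.5% DMSO.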

Data set [2] relates to Jurkat. The data set is described as follows: Cell cycle arrest in human Jurkat E6-1 cells assessed as accumulation at G2/M phase at 1.2 uM after 24 hrs by FACS flow cytometry. In kind it is functional. Put shortly:
(§2)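 Jurkat E6 cells cultured in RPMI 1640 with 10% FBS at 37 °C, 5% CO2. Compounds serially diluted in medium, starting 50% above the M21 IC50. 4.0 × 10^5 cells were exposed for 24 h. Cells were washed with PBS, chicken red blood cells added as internal standard, and fixed in ice-cold EtOH. After 1 h on ice in PBS with 1 μg/mL DAPI, phase distribution was read by flow cytometry. DMSO-treated cells served as control.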

For data set [3], the system named is M21. The data set can be described thus: Induction of DNA damage response in human M21 cells assessed as phosphorylation of H2AX into gammaH2AX at IC50 after 24 hrs by DAPI staining-based immunofluorescence assay. In kind it is functional, cell-based. In outline: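 M21 cells (1 × 10^5) on fibronectin-coated coverslips, grown 24 h, then exposed to agent for 24 h at 37 °C; 0.5% DMSO control. Fixed with 3.7% formaldehyde and permeabilized with 0.1% saponin/3% BSA. Probed with mouse anti-H2AX pS139 antibody for 2 h at room temperature. Nuclei counterstained with DAPI; nuclear γH2AX foci viewed by epifluorescence microscopy.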

Data set [4] deals with HT-1080. The data set can be described thus: Antitumor activity against human HT1080 cells xenografted in chicken chorioallantoic membrane assessed as inhibition of tumor growth at 10 ug per egg, iv administered on day 11 measured on day 17 by CAM assay. In kind it is functional. Put shortly: (§3)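 HT-1080 fibrosarcoma cells (3.5 × 105/egg) were applied onto freshly exposed CAM of fertilized chicken eggs. On day 11, drug from a DMSO stock was diluted in Cremophor EL/99% ethanol/PBS (1/1/14 v/v) and 100 μL was injected into a vein under the CAM. Groups of 10–12 eggs were kept to day 17, embryos were euthanized at 4 °C for ≥4 h, and tumor wet weight was recorded.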

Data set [5] in a line: Toxicity in fertilized chicken embryo assessed as mortality rate at 10 ug per egg, iv administered on day 11 measured on day 17 CAM assay. In kind it is organism-based, Gallus gallus. The settings on record: in vivo, read-out: Activity. Put shortly:
(§4)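 Fertilized chicken eggs grafted on the CAM with HT-1080 cells (3.5 × 105/egg) received a 100 μL intravenous injection under the CAM on day 11. The drug was diluted in Cremophor EL/99% ethanol/PBS (1/1/14 v/v). Groups held 10–12 eggs and were incubated until day 17, when dead embryos and signs of toxicity were counted per group.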

The test system of another data set is HT-29. The data set is described as follows: Cytotoxicity against human HT-29 cells after 48 hrs by SRB assay. In kind it is functional, cell-based. The settings on record: HT-29, 48 h. In outline: (§5)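 NCI sulforhodamine B protocol. Cells were grown in high-glucose DMEM with 5% FBS and seeded per well at 4 × 10^3 (HT-29), 3.5 × 10^3 (M21) or 3 × 10^3 (MCF-7), then allowed 24 h to attach. Serial dilutions from 200 μM to 780 nM final were applied in DMSO <0.5% for 48 h. Cells were fixed with cold TCA (10% final) and stained with SRB, with absorbance read at 530–568 nm. Growth inhibition was computed against day-0 plates, giving the 50% inhibitory concentration. At least two experiments in triplicate, CV <10%.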

In data set [6] the test system is M21. The data set can be described thus: Cytotoxicity against human M21 cells after 48 hrs by SRB assay. In kind it is functional, cell-based. The settings on record: M21, 48 h. In outline:
as §5
For orientation: In SRB staining, fixed cells bind dye roughly in proportion to their protein.

The next data set concerns MCF7. The data set can be described thus: Cytotoxicity against human MCF7 cells after 48 hrs by SRB assay. In kind it is functional, cell-based. The settings on record: MCF7, 48 h. In outline: as §5
Data set [7] has as its system Jurkat. The data set is described as follows: Cell cycle arrest in human Jurkat E6-1 cells assessed as accumulation at G0/G1 phase at 1.2 uM after 24 hrs by FACS flow cytometry. In kind it is functional. In outline:
as §2

For data set [8], the system named is Jurkat. The data set can be described thus: Cell cycle arrest in human Jurkat E6-1 cells assessed as accumulation at S phase at 4.8 uM after 24 hrs by FACS flow cytometry. In kind it is functional. Put shortly:
(§6)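 Jurkat E6 T-lymphoblasts in RPMI 1640 with 10% FBS, 37 °C, 5% CO2. […] Chicken red blood cells were added as internal standard. Cells were fixed in ice-cold EtOH and stained with 1 μg/mL DAPI on ice for 1 h before flow cytometry of phase distribution. Vehicle control was 0.5% DMSO.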
(In general: In flow cytometry, cells or beads pass a laser one at a time.)

The subject of data set [9] is Jurkat. The data set is described as follows: Cell cycle arrest in human Jurkat E6-1 cells assessed as accumulation at G2/M phase at 4.8 uM after 24 hrs by FACS flow cytometry. In kind it is functional. Put shortly:
as §1

Data set [10] has as its system Jurkat. The data set is described as follows: Cell cycle arrest in human Jurkat E6-1 cells assessed as accumulation at G0/G1 phase at 4.8 uM after 24 hrs by FACS flow cytometry. In kind it is functional. Put shortly: as §2
For data set [11], the system named is Jurkat. The data set is described as follows: Cell cycle arrest in human Jurkat E6-1 cells assessed as accumulation at S phase at 0.84 uM after 24 hrs by FACS flow cytometry. In kind it is functional. In outline: as §1
In data set [12] the test system is Jurkat. The data set is described as follows: Cell cycle arrest in human Jurkat E6-1 cells assessed as accumulation at G2/M phase at 0.84 uM after 24 hrs by FACS flow cytometry. In kind it is functional. In outline:
as §2

Data set [13] concerns HT-1080. The data set is described as follows: Antitumor activity against human HT1080 cells xenografted in chicken chorioallantoic membrane assessed as inhibition of tumor growth at 30 ug per egg, iv administered on day 11 measured on day 17 by CAM assay. In kind it is functional. In outline:
as §3

Data set [14] can be described thus: Toxicity in fertilized chicken embryo assessed as mortality rate at 30 ug per egg, iv administered on day 11 measured on day 17 by CAM assay. In kind it is organism-based, Gallus gallus. As to conditions: in vivo, read-out: Activity. In outline: as §4
Data set [15] relates to Jurkat. The data set can be described thus: Cell cycle arrest in human Jurkat E6-1 cells assessed as accumulation at G0/G1 phase at 0.84 uM after 24 hrs by FACS flow cytometry. In kind it is functional. In outline:
as §2

Data set [16] has as its system Jurkat. The data set is described as follows: Cell cycle arrest in human Jurkat E6-1 cells assessed as accumulation at S phase at 6.6 uM after 24 hrs by FACS flow cytometry. In kind it is functional. Put shortly: as §6
Data set [17] has as its system Jurkat. The data set is described as follows: Cell cycle arrest in human Jurkat E6-1 cells assessed as accumulation at G2/M phase at 6.6 uM after 24 hrs by FACS flow cytometry. In kind it is functional. In outline:
as §1

Data set [18] concerns Jurkat. The data set is described as follows: Cell cycle arrest in human Jurkat E6-1 cells assessed as accumulation at G0/G1 phase at 6.6 uM after 24 hrs by FACS flow cytometry. In kind it is functional. In outline: as §2
Data set [19] concerns Jurkat. The data set is described as follows: Cell cycle arrest in human Jurkat E6-1 cells assessed as accumulation at S phase at 17 uM after 24 hrs by FACS flow cytometry. In kind it is functional. Put shortly:
as §1

The test system of data set [20] is Jurkat. The data set is described as follows: Cell cycle arrest in human Jurkat E6-1 cells assessed as accumulation at G2/M phase at 17 uM after 24 hrs by FACS flow cytometry. In kind it is functional. In outline:
as §1

Data set [21] concerns Jurkat. The data set is described as follows: Cell cycle arrest in human Jurkat E6-1 cells assessed as accumulation at G0/G1 phase at 17 uM after 24 hrs by FACS flow cytometry. In kind it is functional. In outline:
as §2

Consider five molecules from ChEMBL document CHEMBL2163200, “Synthesis, biological evaluation, and structure-activity relationships of novel substituted N-phenyl ureidobenzenesulfonate derivatives blocking cell cycle progression in S-phase and inducing DNA double-strand breaks” (J Med Chem, 2012).

Activity calls are given as the source filed them. The calls are words filed in the database; no cut-off is given here.

Take `Cc1ccccc1OS(=O)(=O)c1ccc(NC(=O)NCCCl)cc1`: the figures for the Activity with Jurkat [1], in the data set on Jurkat [2] and in the data set on Jurkat [7] were 71%, 7% and 22%, respectively. In addition, the result in the data set with M21 [3] was Active. Further, the TGI – broadly, how far tumour growth fell short of that in controls – in the data set on HT-1080 [4] came out at 60%. Also, in data set [5], the mortality at 6 days worked out at 15%. Further, the IC50 (usually the point on the concentration scale where inhibition reaches its midpoint) with HT-29 was found to be 4.7 µM; in the data set on M21 [6] it was 2.8 µM; in the data set with MCF7 it was 4.8 µM.

On to `Cc1cccc(OS(=O)(=O)c2ccc(NC(=O)NCCCl)cc2)c1`, for which the Activity with Jurkat [8] stood at 52%; with Jurkat [9], 13%; in the data set with Jurkat [10], 35%. The figures for the IC50 in the data set with HT-29, in the data set with M21 [6] and in the data set on MCF7 were 11 µM, 7.2 µM and 17 µM, respectively.

`O=C(NCCCl)Nc1ccc(S(=O)(=O)Oc2ccc(O)cc2)cc1`: the figures for the Activity in the data set on Jurkat [11], in the data set with Jurkat [12] and in the data set on Jurkat [15] were 53%, 20% and 27%, respectively. For the same molecule, in the data set with HT-1080 [13], the TGI stood at 69%. In addition, the mortality at 6 days in data set [14] was determined as 15%. Moreover, the IC50 in the data set with HT-29 was determined as 1.5 µM; in the data set with M21 [6], 1.2 µM; in the data set with MCF7 it was 1.3 µM.

On to `CCCc1ccccc1OS(=O)(=O)c1ccc(NC(=O)NCCCCl)cc1`, for which the Activity in the data set with Jurkat [16] came out at 67%; in the data set on Jurkat [17], 8%; in the data set on Jurkat [18] it was 25%. The outcome in the data set on M21 [3] was Active. The IC50 in the data set with M21 [6] came to 13 µM; in the data set on MCF7 it was 15 µM.

Consider `COc1ccc(OS(=O)(=O)c2ccc(NC(=O)NCCCl)cc2)cc1`, for which the Activity in the data set on Jurkat [19] came to 42%; in the data set on Jurkat [20] it was 15%; in the data set with Jurkat [21], 43%. The IC50 with M21 [6] stood at 18 µM; in the data set on MCF7, 27 µM.
